{"source": "ChEMBL document CHEMBL1151834", "about": "“Bioactive alkaloids from endophytic Aspergillus fumigatus” (J Nat Prod, 2009)", "format_in_all_cases": "functional, cell-based", "key": {"KB": {"tested_on": "KB", "assay": "Cytotoxicity against human KB cells after 48 hrs by MTT assay", "summary_of_the_method": "(§1)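 Exponential-phase cells plated, allowed 24 h to establish, then exposed to compound dilutions for 48 h. MTT added (0.1 mg/well) for 4 h, supernatant removed, formazan dissolved in DMSO, absorbance read at 570 nm. IC50 taken as concentration giving 50% growth inhibition; mean ± SD of three experiments run in triplicate.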"}, "PC-12": {"tested_on": "PC-12", "assay": "Induction of neurite outgrowth in rat PC12 cells at 10 uM after 2 days by phase-contrast microscope", "summary_of_the_method": "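PC12 cells kept in DMEM with 10% heat-inactivated fetal calf serum, 5% horse serum, penicillin 50 units/mL and streptomycin 50 µg/mL at 37 °C, 5% CO2. Seeded at 1 × 10^4 cells/mL, cultured one day, then medium replaced with fresh medium containing compound. Cultured 2 days; neurite outgrowth observed by phase-contrast microscopy against untreated control.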"}, "MCF7": {"tested_on": "MCF7", "assay": "Cytotoxicity against human MCF7 cells after 48 hrs by MTT assay", "summary_of_the_method": "as §1"}, "K562": {"tested_on": "K562", "assay": "Cytotoxicity against human K562 cells after 48 hrs by MTT assay", "settings": "K562, 48 h", "summary_of_the_method": "as §1"}}, "note": "Counter-ions that a name gives are not always drawn. The source made the active and inactive calls. No cut-off for these calls is given here.", "data": [{"smiles": "COc1ccc2c3c4n(c2c1)[C@H](C=C(C)C)OOC(C)(C)C[C@@H]4N1C(=O)[C@@H]2CCCN2C(=O)[C@]1(O)[C@H]3O", "note": "[VERRUCULOGEN]", "values": [{"measurement": "Activity", "setting": "KB", "value": "inactive"}, {"measurement": "Activity", "setting": "PC-12", "value": "inactive"}, {"measurement": "Activity", "setting": "MCF7", "value": "inactive"}, {"measurement": "IC50", "setting": "K562", "value": 41, "unit": "µM"}]}, {"smiles": "COc1ccc2c(c1)NC(=O)[C@@]21C[C@H]2C(=O)N3CCC[C@H]3C(=O)N2[C@H]1C=C(C)C", "values": [{"measurement": "Activity", "setting": "KB", "value": "inactive"}, {"measurement": "Activity", "setting": "PC-12", "value": "inactive"}, {"measurement": "Activity", "setting": "MCF7", "value": "inactive"}]}, {"smiles": "C=CC(C)(C)c1[nH]c2cccc3c2c1C[C@@H]1[C@@H]3C[C@@H](C)CN1C", "values": [{"measurement": "Activity", "setting": "KB", "value": "inactive"}, {"measurement": "Activity", "setting": "PC-12", "value": "inactive"}, {"measurement": "Activity", "setting": "MCF7", "value": "inactive"}, {"measurement": "IC50", "setting": "K562", "value": 3.1, "unit": "µM"}]}, {"smiles": "C=CC(C)(C)c1[nH]c2cccc3c2c1C[C@@H]1[C@@H]3[C@@H](O)[C@@H](C)CN1C", "values": [{"measurement": "Activity", "setting": "KB", "value": "inactive"}, {"measurement": "Activity", "setting": "PC-12", "value": "inactive"}, {"measurement": "Activity", "setting": "MCF7", "value": "inactive"}, {"measurement": "IC50", "setting": "K562", "value": 41, "unit": "µM"}]}, {"smiles": "COc1cccc2c1C(=O)c1c(O)c3c(c(O)c1C2=O)C[C@@](O)(C(=O)CO)C[C@@H]3O[C@H]1C[C@H](N)[C@H](O)[C@H](C)O1", "note": "[DOXORUBICIN HYDROCHLORIDE]", "values": [{"measurement": "IC50", "setting": "K562", "value": 1.2, "unit": "µM"}]}, {"smiles": "C/C=C\\[C@H](O)[C@H](O)C1=C(C)C(=O)[C@]2(O1)C(=O)N[C@@](OC)(C(=O)c1ccccc1)[C@@H]2O", "values": [{"measurement": "Activity", "setting": "KB", "value": "inactive"}, {"measurement": "Activity", "setting": "MCF7", "value": "inactive"}]}, {"smiles": "COc1ccc2c(C[C@@H]3NC(=O)[C@@H]4CCCN4C3=O)c(CC=C(C)C)[nH]c2c1", "note": "[TRYPROSTATIN A]", "values": [{"measurement": "Activity", "setting": "KB", "value": "inactive"}, {"measurement": "Activity", "setting": "PC-12", "value": "inactive"}, {"measurement": "Activity", "setting": "MCF7", "value": "inactive"}, {"measurement": "IC50", "setting": "K562", "value": 41, "unit": "µM"}]}, {"smiles": "CC/C=C\\[C@H](O)[C@H](O)C1=C(C)C(=O)[C@]2(O1)C(=O)N[C@@](OC)(C(=O)c1ccccc1)[C@@H]2O", "values": [{"measurement": "Activity", "setting": "KB", "value": "inactive"}, {"measurement": "Activity", "setting": "PC-12", "value": "Active"}, {"measurement": "Activity", "setting": "MCF7", "value": "inactive"}]}, {"smiles": "CS[C@]1(CO)C(=O)N2[C@H]3C(=CC=CC3O)C[C@@]2(SC)C(=O)N1C", "note": "(stereo partly specified) [DIMETHYLGLIOTOXIN]", "values": [{"measurement": "Activity", "setting": "KB", "value": "inactive"}, {"measurement": "Activity", "setting": "PC-12", "value": "inactive"}, {"measurement": "Activity", "setting": "MCF7", "value": "inactive"}, {"measurement": "IC50", "setting": "K562", "value": 41, "unit": "µM"}]}, {"smiles": "C[C@@H]1N[C@@H]2N(C1=O)c1ccccc1[C@@]21C[C@@H](n2cnc3ccccc3c2=O)C(=O)O1", "values": [{"measurement": "Activity", "setting": "KB", "value": "inactive"}, {"measurement": "Activity", "setting": "PC-12", "value": "inactive"}, {"measurement": "Activity", "setting": "MCF7", "value": "inactive"}]}, {"smiles": "COc1ccc2c(c1)NC(=O)[C@@]21C=C2C(=O)N3CCC[C@H]3C(=O)N2[C@H]1C=C(C)C", "values": [{"measurement": "Activity", "setting": "KB", "value": "inactive"}, {"measurement": "Activity", "setting": "PC-12", "value": "inactive"}, {"measurement": "Activity", "setting": "MCF7", "value": "inactive"}]}, {"smiles": "COc1ccc2c3c([nH]c2c1)[C@H](C=C(C)C)N1C(=O)[C@@H]2CCCN2C(=O)[C@@H]1C3", "note": "[FUMITREMORGIN]", "values": [{"measurement": "Activity", "setting": "KB", "value": "inactive"}, {"measurement": "Activity", "setting": "PC-12", "value": "inactive"}, {"measurement": "Activity", "setting": "MCF7", "value": "inactive"}, {"measurement": "IC50", "setting": "K562", "value": 41, "unit": "µM"}]}, {"smiles": "CC(C)=CCc1[nH]c2ccccc2c1C[C@@H]1NC(=O)[C@@H]2CCCN2C1=O", "note": "[TRYPROSTATIN B]", "values": [{"measurement": "Activity", "setting": "KB", "value": "inactive"}, {"measurement": "Activity", "setting": "PC-12", "value": "inactive"}, {"measurement": "Activity", "setting": "MCF7", "value": "inactive"}, {"measurement": "IC50", "setting": "K562", "value": 41, "unit": "µM"}]}, {"smiles": "CC(C)=C[C@H]1c2[nH]c3ccccc3c2C[C@H]2C(=O)N3CCC[C@H]3C(=O)N21", "values": [{"measurement": "Activity", "setting": "KB", "value": "inactive"}, {"measurement": "Activity", "setting": "PC-12", "value": "inactive"}, {"measurement": "Activity", "setting": "MCF7", "value": "inactive"}]}]}
